Measured values published in ChEMBL document CHEMBL1146530, “Antihyperglycemic effect of puerarin in streptozotocin-induced diabetic rats” (2003).
Active and inactive are the calls of the source. No cut-off for these calls is given here.

How the values were obtained:
Rattus norvegicus [1] = species on record: Rattus norvegicus; assay: Antihyperglycemic activity against STZ- induced diabetic Wistar rat soleus muscle assessed as 2-[1-14C]-deoxy-D-glucose uptake after 30 mins; format: functional, tissue-based
Method in brief: (§1)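 Soleus muscle strips ([…]) from rats made diabetic with STZ (60 mg/kg iv), used 2 weeks later. Strips were preincubated 30 min in KRBB (37 °C, pH 7.4, 1 mmol/L glucose, 1% fatty acid-free BSA, 5% CO2 in O2), then exposed to test agent 30 min. Next came 2-[1-14C]-deoxy-D-glucose (1 µCi/mL) for 5 min. Strips were dissolved in NaOH and counted by β-counting. Nonspecific uptake was defined with 20 µmol/L cytochalasin B and subtracted. Results are given as % of KRBB-only basal uptake. The 1 nmol/L insulin reference was run the same way.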

Rattus norvegicus [2] = assay: Antihyperglycemic effect in iv dosed STZ- induced diabetic Wistar rat model assessed as reduction in plasma glucose level measured after 30 mins; format: functional, organism-based
Method in brief: (§2)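 Fasting STZ-diabetic rats (60 mg/kg iv, 2 weeks earlier; glucose ≥20 mmol/L) got a single tail-vein bolus (5.0-20.0 mg/kg in normal saline). Vehicle controls received the same volume. Tail-vein blood was drawn 30 min later under pentobarbital (30.0 mg/kg ip). Plasma glucose was measured by enzymatic kit at 37 °C for 10 min, run in duplicate. n = 8 per group; mean ± SEM.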

Rattus norvegicus [3] = assay: Antihyperglycemic effect in STZ- induced diabetic Wistar rat model assessed as reduction in plasma glucose level at 15 mg/kg, iv measured after 30 mins; format: functional; set-up: scale not given: the % may be the effect or the level left; method in brief: as §2
[4] = Antihyperglycemic activity against STZ- induced diabetic Wistar rat soleus muscle assessed as 2-[1-14C]-deoxy-D-glucose uptake at 0.01 umol/L after 30 mins relative to control; format: functional; method in brief: as §1
[5] = Antihyperglycemic activity against STZ- induced diabetic Wistar rat soleus muscle assessed as 2-[1-14C]-deoxy-D-glucose uptake at 100 umol/L after 30 mins relative to control; format: functional; method in brief: as §1
Rattus norvegicus [6] = assay: Induction of GLUT4 mRNA level in STZ- induced diabetic Wistar rat soleus muscle at 15 mg/kg, iv tid every 8 hrs for 3 days by Northern blot relative to beta-actin expression; format: functional
Method in brief: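 Rats received 15.0 mg/kg iv tid (every 8 h) for 3 days and were killed fasting. Soleus total RNA (20 µg) was denatured in formaldehyde/formamide at 55 °C and run on a 1.2% agarose/formaldehyde gel. Blots were probed with [α-32P]dCTP-labelled probe at 65 °C for 2 h and washed to 0.1× SSC/0.1% SDS at 40 °C. GLUT4 was normalized to β-actin; n = 4, mean ± SEM.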

Rattus norvegicus [7] = assay: Induction of GLUT4 protein level in STZ- induced diabetic Wistar rat soleus muscle at 15 mg/kg, iv tid every 8 hrs for 3 days by Western blot relative to vehicle treated normal rat; format: functional
Method in brief: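 Same 3-day tid 15.0 mg/kg iv regimen. Soleus homogenate (50 µg protein) was run on 10% SDS-PAGE and transferred to PVDF. Blots were probed overnight at 4 °C with mouse anti-rat GLUT4 (1:1000); β-tubulin (1:500) served as loading control. Detection was by peroxidase secondary and ECL, with densitometry at 45 kDa (GLUT4) and 50 kDa (β-tubulin). n = 4.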

Rattus norvegicus [8] = assay: Antihyperglycemic effect in STZ- induced diabetic Wistar rat model assessed as decrease in plasma glucose level at 15 mg/kg, iv tid every 8 hrs for 3 days; format: functional
Method in brief: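 STZ-diabetic rats were dosed at 15.0 mg/kg iv into the tail vein every 8 h (tid) for 3 days. Vehicle-treated diabetic and normal rats served as comparisons. Plasma glucose was measured in fasting animals after the final dose.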

Rattus norvegicus [9] = assay: Antihyperglycemic effect in STZ- induced diabetic Wistar rat model assessed as reduction in plasma glucose level at 20 mg/kg, iv measured after 30 mins; format: functional, organism-based; set-up: dose 20 mg/kg; method in brief: as §2
Rattus norvegicus [10] = assay: Antihyperglycemic effect in normal Wistar rat assessed as reduction in plasma glucose level at 15 mg/kg, iv measured after 30 mins by intravenous glucose challenge test
[11] = target: Solute carrier family 2, facilitated glucose transporter member 4 (Rattus norvegicus) (UniProt P19357); assay: Induction of GLUT4 protein level in STZ- induced diabetic Wistar rat soleus muscle at 15 mg/kg, iv tid every 8 hrs for 3 days by Western blot relative to beta-tubulin expression
Rattus norvegicus [12] = assay: Antihyperglycemic effect in normal Wistar rat assessed as decrease in plasma glucose level at 15 mg/kg, iv measured after 5 mins of glucose challenge by intravenous glucose challenge test
Rattus norvegicus [13] = assay: Antihyperglycemic effect in normal Wistar rat assessed as decrease in plasma glucose level at 15 mg/kg, iv measured after 15 mins of glucose challenge by intravenous glucose challenge test

## O=c1c(-c2ccc(O)cc2)coc2c([C@@H]3O[C@H](CO)[C@@H](O)[C@H](O)[C@H]3O)c(O)ccc12 [PUERARIN]
Rattus norvegicus [1]
  Activity: Dose-dependent effect
Rattus norvegicus [2]
  Activity: Dose-dependent effect
Rattus norvegicus [3]
  Activity: 33.5%
[4]
  Activity: 108%
[5]
  Activity: 145%
Rattus norvegicus [6]
  Activity: 1.01 a.u.
Rattus norvegicus [7]
  Activity: 80%
Rattus norvegicus [8]
  Activity: 16.5 mmol/L
Rattus norvegicus [9]
  Activity: Active
Rattus norvegicus [10]
  Activity: 3.9 mmol/L
[11]
  Activity: 0.88 a.u.
Rattus norvegicus [12]
  Activity: 13.4 mmol/L
Rattus norvegicus [13]
  Activity: Active
